Laboratory results as given in ChEMBL document CHEMBL4304821, “Synthesis and structure-activity relationship of nitrile-based cruzain inhibitors incorporating a trifluoroethylamine-based P2 amide replacement” (Bioorg Med Chem, 2019).
Calls of active or inactive are those of the source. The rule behind the calls is not given here.

Key:
[1] = target: Cruzipain (Trypanosoma cruzi) (UniProt P25779); assay: Inhibition of Trypanosoma cruzi cruzain assessed as initial velocity using Z-Phe-Arg-7-amido-4-methylcoumarin as substrate preincubated for 2 mins followed by susbtrate addition by fluorescence based analysis
How it was run: (§1)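 Recombinant cruzain was the catalytic domain of cruzipain without the C-terminal extension, used at 0.15 nM. The assay ran at 37 °C in 100 mM acetate buffer pH 5.5 with 300 mM NaCl, 5 mM DTT, 5% v/v DMSO and 0.01% Triton X-100. Hydrolysis of Z-Phe-Arg-AMC was followed as rate by fluorescence (ex 355/em 460 nm).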

[2] = target: T1, Cruzipain (Trypanosoma cruzi, UniProt P25779); assay: Inhibition of Trypanosoma cruzi cruzain assessed as inhibitor constant using Z-Phe-Arg-7-amido-4-methylcoumarin as substrate preincubated for 2 mins followed by susbtrate addition by fluorescence based analysis; how it was run: as §1
[3] = tested on: Trypanosoma cruzi; assay: Antitrypanosomal activity against Trypanosoma cruzi Y strain amastigotes infected in human U2OS cells assessed as parasite growth inhibition after 72 hrs post infection by DRAQ5 staining based analysis; format: functional, organism-based
How it was run: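 U2OS cells were seeded at 700/well in high DMEM and held 24 h at 37 °C/5% CO2. They were infected with T. cruzi Y strain trypomastigotes from LLC-MK2 cultures at 4 parasites per host cell. Compounds were added on day 3 as 17 points of 2-fold dilution from 100 µM (1% DMSO final), with 96 h exposure. Cells were PFA-fixed, Draq5-stained and imaged. Infection ratio was normalized to infected DMSO and non-infected controls, and EC50 came from a sigmoidal fit. Two independent experiments were run.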

[4] = target: T1, Cruzipain; assay: Inhibition of Trypanosoma cruzi cruzain using Z-Phe-Arg-7-amido-4-methylcoumarin as substrate preincubated for 2 mins followed by susbtrate addition by fluorescence based analysis; how it was run: as §1
[5] = Lipophilicity, log Kw of compound by HPLC analysis; format: physicochemical
[6] = target: Procathepsin L (Homo sapiens, UniProt P07711); assay: Inhibition of Cathepsin L (unknown origin) using Z-Phe-Arg-7-amido-4-methylcoumarin as substrate preincubated for 2 mins followed by susbtrate addition by fluorescence based analysis
How it was run: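 Cathepsin L was used at 0.30 nM, at 37 °C in 100 mM acetate buffer pH 5.5 with 300 mM NaCl, 1 mM DTT, 1 mM EDTA, 5% v/v DMSO and 0.01% Triton X-100. Z-Phe-Arg-AMC hydrolysis rate was monitored by fluorescence (ex 355/em 460 nm).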

[7] = Cytotoxicity in human U2OS cells assessed as reduction in cell viability after […] by DRAQ5 staining based analysis
How it was run: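 Infected U2OS cells (Y strain, 4 parasites/cell) were exposed to 17 2-fold concentrations starting at 100 µM in 1% DMSO. Exposure was 96 h. Wells were PFA-fixed, Draq5-stained and imaged at 20X to count host cells. CC50 is the concentration that lowers the cell ratio to 0.5 versus the mean cell number in DMSO negative-control wells. Duplicate independent experiments.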

T1 sequence (P25779 whole entry): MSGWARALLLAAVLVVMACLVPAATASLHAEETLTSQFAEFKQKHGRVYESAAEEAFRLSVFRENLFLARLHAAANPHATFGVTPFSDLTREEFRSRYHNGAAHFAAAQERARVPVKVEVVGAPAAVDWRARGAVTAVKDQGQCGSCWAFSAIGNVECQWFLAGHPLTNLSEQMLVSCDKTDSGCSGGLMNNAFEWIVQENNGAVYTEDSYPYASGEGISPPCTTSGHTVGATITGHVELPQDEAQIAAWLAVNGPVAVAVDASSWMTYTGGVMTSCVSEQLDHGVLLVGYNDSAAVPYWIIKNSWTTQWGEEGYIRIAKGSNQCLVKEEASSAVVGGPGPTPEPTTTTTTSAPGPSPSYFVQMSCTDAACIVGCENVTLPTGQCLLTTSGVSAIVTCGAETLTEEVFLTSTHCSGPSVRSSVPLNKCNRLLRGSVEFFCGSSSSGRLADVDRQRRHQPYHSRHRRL
Chain of Procathepsin L (P07711 whole entry): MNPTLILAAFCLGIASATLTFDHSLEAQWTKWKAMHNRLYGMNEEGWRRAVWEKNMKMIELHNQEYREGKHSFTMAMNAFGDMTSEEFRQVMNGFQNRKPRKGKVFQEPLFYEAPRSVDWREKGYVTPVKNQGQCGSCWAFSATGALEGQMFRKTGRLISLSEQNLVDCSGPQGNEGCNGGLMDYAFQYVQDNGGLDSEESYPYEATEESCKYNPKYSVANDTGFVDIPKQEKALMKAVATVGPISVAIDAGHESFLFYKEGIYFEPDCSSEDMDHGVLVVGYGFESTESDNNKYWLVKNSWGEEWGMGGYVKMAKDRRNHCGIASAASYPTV
Chain of Cruzipain (Trypanosoma cruzi) (P25779 123-467 limits assumed): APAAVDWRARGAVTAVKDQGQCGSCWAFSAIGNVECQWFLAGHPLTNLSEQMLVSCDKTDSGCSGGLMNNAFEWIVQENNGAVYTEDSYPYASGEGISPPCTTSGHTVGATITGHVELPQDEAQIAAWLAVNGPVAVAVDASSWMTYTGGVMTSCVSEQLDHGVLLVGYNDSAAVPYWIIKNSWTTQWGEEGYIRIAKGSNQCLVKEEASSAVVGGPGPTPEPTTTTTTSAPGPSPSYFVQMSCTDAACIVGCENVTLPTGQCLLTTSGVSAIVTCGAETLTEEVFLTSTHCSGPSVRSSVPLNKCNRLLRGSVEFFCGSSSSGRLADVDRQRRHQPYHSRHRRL

## COc1ccc(C[C@H](N[C@H](c2ccccc2)C(F)(F)F)C(=O)O)cc1
[1]
  V0: 5.2 RFU/s
[2]
  Ki: 360 nM

## O=C(O)[C@H](Cc1c[nH]c2ccccc12)N[C@@H](c1cccc(Cl)c1)C(F)(F)F
[1]
  V0: 2.66 RFU/s
[2]
  Ki: 142 nM

## CC(C)C[C@H](N[C@H](c1ccccc1)C(F)(F)F)C(=O)NC1(C#N)CC1
[1]
  V0: 3.75 RFU/s
[3]
  Activity: inactive
[4]
  Ki: 200 nM
[5]
  logKw: 1.1
[2]
  Ki: 143 nM

## COc1ccc(C[C@H](N[C@H](c2ccccc2)C(F)(F)F)C(=O)NC2(C#N)CC2)cc1
[1]
  V0: 3.17 RFU/s
[4]
  Ki: 7940 nM
[5]
  logKw: 1.5

## CC(C)C[C@H](N[C@@H](c1ccc(-c2ccc(F)cc2)cc1)C(F)(F)F)C(=O)NC1(C#N)CC1
[1]
  V0: 3.87 RFU/s
[2]
  Ki: 4060 nM

## COc1ccc(C[C@H](N[C@@H](c2ccccc2)C(F)(F)F)C(=O)NC2(C#N)CC2)cc1
[1]
  V0: 3.56 RFU/s
[3]
  Activity: inactive
[4]
  Ki: 3980 nM
[5]
  logKw: 1.4

## N#CC1(NC(=O)[C@H](Cc2ccccc2)N[C@@H](c2ccc(Br)cc2)C(F)(F)F)CC1
[1]
  V0: 3.6 RFU/s
[3]
  Activity: inactive
[6]
  Ki: 251 nM
[4]
  Ki: 2000 nM
[5]
  logKw: 1.7

## CC(C)C[C@H](N[C@@H](c1ccc(-c2ccccc2)cc1)C(F)(F)F)C(=O)NC1(C#N)CC1
[1]
  V0: 3.85 RFU/s
[3]
  Activity: inactive
[6]
  Ki: 794 nM
[4]
  Ki: 7.94 nM
[5]
  logKw: 2.6

## CC(C)C[C@H](N[C@H](c1ccccc1)C(F)(F)F)C(=O)N[C@H](C#N)Cc1ccccc1
[1]
  V0: 2.71 RFU/s
[3]
  Activity: inactive
[6]
  Ki: 251 nM
[4]
  Ki: 398 nM
[5]
  logKw: 2.2

## O=C(O)[C@H](Cc1c[nH]c2ccccc12)N[C@H](c1cccc(Cl)c1)C(F)(F)F
[1]
  V0: 4.15 RFU/s
[2]
  Ki: 168 nM

## N#CC1(NC(=O)[C@@H](Cc2c[nH]c3ccccc23)N[C@@H](c2ccccc2)C(F)(F)F)CC1
[3]
  EC50: 25600 nM
[6]
  Ki: 1260 nM
[4]
  Ki: > 10000 nM

## COc1ccc(C[C@H](N[C@H](c2ccccc2)C(F)(F)F)C(=O)N[C@H](C#N)Cc2ccccc2)cc1
[3]
  Activity: inactive
[6]
  Ki: 1580 nM
[4]
  Ki: 3980 nM
[5]
  logKw: 2.7

## N#CC1(NC(=O)[C@H](Cc2ccccc2)N[C@H](c2ccccc2)C(F)(F)F)CC1
[1]
  V0: 3.53 RFU/s
[3]
  Activity: inactive
[5]
  logKw: 1.4

## CC(C)C[C@H](N[C@H](c1ccc(-c2ccc(F)cc2)cc1)C(F)(F)F)C(=O)NC1(C#N)CC1
[3]
  Activity: inactive
[6]
  Ki: 1000 nM
[4]
  Ki: 79.4 nM
[5]
  logKw: 2.8

## N#CC1(NC(=O)[C@H](Cc2ccccc2)N[C@H](c2cccc(Cl)c2)C(F)(F)F)CC1
[1]
  V0: 5.81 RFU/s
[3]
  Activity: inactive
[4]
  Ki: 3160 nM
[5]
  logKw: 1.7

## CC(C)C[C@H](N[C@H](c1ccc(-c2ccccc2)cc1)C(F)(F)F)C(=O)NC1(C#N)CC1
[3]
  Activity: inactive
[6]
  Ki: 631 nM
[4]
  Ki: 63.1 nM
[5]
  logKw: 2.8

## CC(C)(F)C[C@H](N[C@@H](c1ccc(-c2ccc(S(C)(=O)=O)cc2)cc1)C(F)(F)F)C(=O)NC1(C#N)CC1 [ODANACATIB]
[3]
  Activity: inactive
[6]
  Ki: 1260 nM
[5]
  logKw: 2

## CC(C)C[C@H](N[C@@H](c1ccc(-c2ccccc2)cc1)C(F)(F)F)C(=O)N[C@H](C#N)Cc1ccccc1
[1]
  V0: 3.22 RFU/s
[3]
  Activity: inactive
[6]
  Ki: 1580 nM
[4]
  Ki: 0.631 nM
[5]
  logKw: 3.2

## N#CC1(NC(=O)[C@H](Cc2ccccc2)NC(=O)c2ccccc2)CC1
[4]
  Ki: 316 nM

## CC(C)C[C@H](NC(=O)c1ccccc1)C(=O)NC1(C#N)CC1
[3]
  Activity: inactive
[6]
  Ki: 20 nM
[4]
  Ki: 50.1 nM

## CC(C)C[C@H](N[C@H](c1ccc(-c2ccccc2)cc1)C(F)(F)F)C(=O)N[C@H](C#N)Cc1ccccc1
[3]
  Activity: inactive
[4]
  Ki: 251 nM
[5]
  logKw: 3.1

## CC(C)C[C@H](NC(=O)c1ccccc1)C(=O)N[C@H](C#N)Cc1ccccc1
[3]
  Activity: inactive
[6]
  Ki: 63.1 nM
[4]
  Ki: 50.1 nM

## COc1ccc(C[C@H](N[C@@H](c2ccccc2)C(F)(F)F)C(=O)N[C@@H](C#N)Cc2ccccc2)cc1
[3]
  Activity: inactive
[6]
  Ki: 631 nM
[4]
  Ki: 398 nM
[5]
  logKw: 2.7

## COc1ccc(C[C@H](N[C@H](c2ccccc2)C(F)(F)F)C(=O)N[C@@H](C#N)Cc2ccccc2)cc1
[3]
  Activity: inactive
[6]
  Ki: > 10000 nM
[4]
  Ki: > 10000 nM

## N#CC1(NC(=O)[C@H](Cc2ccccc2)N[C@@H](c2cccc(Cl)c2)C(F)(F)F)CC1
[1]
  V0: 3.65 RFU/s
[2]
  Ki: 4.01 nM

## CC(C)C[C@H](N[C@@H](c1ccccc1)C(F)(F)F)C(=O)N[C@H](C#N)Cc1ccccc1
[3]
  Activity: inactive
[6]
  Ki: 5.01 nM
[4]
  Ki: 1.58 nM
[5]
  logKw: 2.3

## N#C[C@H](Cc1ccccc1)NC(=O)[C@H](Cc1ccccc1)N[C@H](c1ccc(-c2ccccc2)cc1)C(F)(F)F
[3]
  Activity: inactive
[4]
  Ki: > 10000 nM

## CC(C)C[C@H](N[C@@H](c1ccc(-c2cncnc2)cc1)C(F)(F)F)C(=O)N[C@H](C#N)Cc1ccccc1
[1]
  V0: 2.91 RFU/s
[3]
  Activity: inactive
[6]
  Ki: 25.1 nM
[4]
  Ki: 1.58 nM

## N#CC1(NC(=O)[C@H](Cc2ccccc2)N[C@@H](c2ccccc2)C(F)(F)F)CC1
[1]
  V0: 2.18 RFU/s
[3]
  Activity: inactive
[6]
  Ki: 158 nM
[4]
  Ki: 1000 nM
[5]
  logKw: 1

## N#CC1(NC(=O)[C@H](Cc2c[nH]c3ccccc23)N[C@H](c2ccccc2)C(F)(F)F)CC1
[3]
  EC50: 11500 nM
[6]
  Ki: 1000 nM
[4]
  Ki: > 10000 nM
[7]
  CC50: 33000 nM

## COc1ccc(C[C@H](N[C@@H](c2ccccc2)C(F)(F)F)C(=O)O)cc1
[1]
  V0: 3.85 RFU/s
[2]
  Ki: 38.8 nM

## CC(C)C[C@H](N[C@@H](c1ccccc1)C(F)(F)F)C(=O)NC1(C#N)CC1
[3]
  Activity: inactive
[4]
  Ki: 39.8 nM

## N#C[C@@H](Cc1ccccc1)NC(=O)[C@H](Cc1ccccc1)N[C@@H](c1ccccc1)C(F)(F)F
[3]
  Activity: inactive
[6]
  Ki: 631 nM
[4]
  Ki: 2510 nM
[5]
  logKw: 2.6
